Assay results as given in publication PMC8268672 (Bioorganic Chemistry, 2021).
Values after ≈ are worked out from the molar mass of the structure shown.

What was measured:
Assay type in all cases: cell-based
[1] = test system: Klebsiella aerogenes (NCIM-2098); test: MIC, broth microdilution; conditions: NCIM2098, read-out: Minimum inhibitory concentration (MIC), KA
Method in brief: (§1)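 Antibacterial MICs by CLSI broth microdilution in Mueller-Hinton broth. Test compounds and standard drugs are serially diluted two-fold from 512 to 0.25. The bacterial broth culture is grown 2-6 h to a 0.5 McFarland turbidity, then adjusted with sterile solution to the final inoculum.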

[2] = test system: Streptococcus pneumonia (ATCC 49619); test: Agar disk diffusion, inhibition zone; conditions: 100 µg/8 mm disc, triplicate, mean ± SD
[3] = test system: Escherichia coli (ATCC 8739); test: Agar disk diffusion, inhibition zone; conditions: 100 µg/8 mm disc, triplicate, mean ± SD
Method in brief: (§2)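 Agar disk diffusion on Mueller-Hinton agar plates seeded with a standard bacterial suspension. Test compound stock in DMSO, diluted with distilled water; 8 mm sterile filter-paper discs soaked in the solution. Ampicillin was the reference. Plates incubated at 35 °C for 24 h, in triplicate. Read-out is the average inhibition-zone diameter (mm) around each disc.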

[4] = test system: Cryptococcus neoformans (ATCC 9011); test: MIC, broth microdilution; conditions: ATCC9011, read-out: Minimum inhibitory concentration (MIC), CN
Method in brief: (§3)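 Antifungal MICs by CLSI broth microdilution in Sabouraud liquid medium. Test compounds and standard drugs are serially diluted two-fold from 512 to 0.25. The fungal broth culture is grown 24 h at 35 °C to a 0.5 McFarland turbidity, then adjusted with sterile solution to the final inoculum.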

[5] = test system: Staphylococcus aureus (ATCC 29213); test: Agar disk diffusion, inhibition zone; conditions: 100 µg/8 mm disc, triplicate, mean ± SD
Method in brief: as §2

[6] = test system: Klebsiella aerogenes (NCIM-2098); test: Agar disk diffusion, inhibition zone; conditions: 100 µg/8 mm disc, triplicate, mean ± SD
[7] = test system: Escherichia coli (ATCC 8739); test: MIC, broth microdilution; conditions: ATCC8739, read-out: Minimum inhibitory concentration (MIC), EC
Method in brief: (§4)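 Broth microdilution per CLSI in Mueller-Hinton broth, using two-fold serial dilutions of test compound and reference drugs from 512 to 0.25. Bacterial broth cultures were grown 2-6 h to 0.5 McFarland turbidity, then diluted with sterile solution to the final inoculum. MIC is reported in µg/mL.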

[8] = test system: Bacillus cereus (NCIM-2458); test: Agar disk diffusion, inhibition zone; conditions: 100 µg/8 mm disc, triplicate, mean ± SD
[9] = test system: Bacillus cereus (NCIM-2458); test: MIC, broth microdilution; conditions: NCIM2458, read-out: Minimum inhibitory concentration (MIC), BC
Method in brief: as §4

[10] = test system: Aspergillus fumigatus (NCIM 2081); test: MIC, broth microdilution; conditions: NCIM2081, read-out: Minimum inhibitory concentration (MIC), AF
Method in brief: as §3

[11] = test system: Aspergillus niger (NCIM 2191); test: MIC, broth microdilution; conditions: NCIM2191, read-out: Minimum inhibitory concentration (MIC), AN
Method in brief: as §3

[12] = test system: Salmonella typhimurium (NCIM-2501); test: Agar disk diffusion, inhibition zone; conditions: 100 µg/8 mm disc, triplicate, mean ± SD
[13] = test system: Aspergillus niger (NCIM 2191); test: Agar disk diffusion, inhibition zone; conditions: 100 µg/8 mm disc, triplicate, mean ± SD
Method in brief: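 For the fungal strain, discs soaked in test compound solution (DMSO stock diluted with distilled water) sat on seeded Mueller-Hinton agar. Clotrimazole was the reference. Incubation ran 48 h at 35 °C, in triplicate. Zone of growth inhibition recorded in mm as the mean diameter around each disc.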

[14] = test system: Cryptococcus neoformans (ATCC 9011); test: Agar disk diffusion, inhibition zone; conditions: 100 µg/8 mm disc, triplicate, mean ± SD
[15] = test system: Aspergillus fumigatus (NCIM 2081); test: Agar disk diffusion, inhibition zone; conditions: 100 µg/8 mm disc, triplicate, mean ± SD
[16] = test system: Pseudomonas aeruginosa (MCCB 0035); test: Agar disk diffusion, inhibition zone; conditions: 100 µg/8 mm disc, triplicate, mean ± SD
[17] = test system: Lactobacillus casei (NCIM-2651); test: Agar disk diffusion, inhibition zone; conditions: 100 µg/8 mm disc, triplicate, mean ± SD
[18] = test system: Candida albicans (NCIM 2087); test: MIC, broth microdilution; conditions: NCIM2087, read-out: Minimum inhibitory concentration (MIC), CA
Method in brief: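 CLSI broth microdilution in Sabouraud liquid medium, with test compound two-fold serially diluted from 512 to 0.25. Fungal broth culture grown 24 h at 35 °C to 0.5 McFarland turbidity, then adjusted with sterile solution to a final […] inoculum. MIC expressed in µg/mL.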

[19] = test system: Candida albicans (NCIM 2087); test: Agar disk diffusion, inhibition zone; conditions: 100 µg/8 mm disc, triplicate, mean ± SD
[20] = test system: Staphylococcus aureus (ATCC 29213); test: MIC, broth microdilution; conditions: ATCC29213, read-out: Minimum inhibitory concentration (MIC), SA
Method in brief: as §1

[21] = test system: Pseudomonas aeruginosa (MCCB 0035); test: MIC, broth microdilution; conditions: read-out: Minimum inhibitory concentration (MIC), PA
Method in brief: as §4

Row | SMILES | MIC [1] | Diameter of growth inhibition zone, SP [2] | Diameter of growth inhibition zone, EC [3] | MIC [4] | Diameter of growth inhibition zone, SA [5] | Diameter of growth inhibition zone, KA [6] | MIC [7] | Diameter of growth inhibition zone, BC [8] | MIC [9] | MIC [10] | MIC [11] | Diameter of growth inhibition zone, ST [12] | Diameter of growth inhibition zone, AN [13] | Diameter of growth inhibition zone, CN [14] | Diameter of growth inhibition zone, AF [15] | Diameter of growth inhibition zone, PA [16] | Diameter of growth inhibition zone, LC [17] | MIC [18] | Diameter of growth inhibition zone, CA [19] | MIC [20] | also measured
1 | Cc1ccc(S(=O)(=O)N2C(=O)CSC2c2ccccc2Br)cc1 (centres unmarked) [5b, 2-(2-Bromophenyl)-3-[(4-methylphenyl)sulfonyl]-1,3-thiazolidin-4-one] | 64 µg/mL (≈ 155 µM) | 08 ± 0.7 mm | 14 ± 0.56 mm | 128 µg/mL (≈ 310 µM) | 16 ± 1.1 mm | 10 ± 0.5 mm | 16 µg/mL (≈ 38.8 µM) | 10 ± 0.34 mm | 64 µg/mL (≈ 155 µM) | 64 µg/mL (≈ 155 µM) | 64 µg/mL (≈ 155 µM) | 12 ± 0.7 mm | 10.8 ± 0.51 mm | 7.2 ± 0.3 mm | 10 ± 0.9 mm | 15 ± 0.93 mm | 10 ± 0.6 mm | 32 µg/mL (≈ 77.6 µM) | 11.6 ± 0.65 mm | 32 µg/mL (≈ 77.6 µM) | MIC [21]: 32 µg/mL (≈ 77.6 µM)
2 | Cc1ccc(S(=O)(=O)N2C(=O)CSC2c2cccc(Cl)c2)cc1 (centres unmarked) [5f, 2-(3-Chlorophenyl)-3-[(4-methylphenyl)sulfonyl]-1,3-thiazolidin-4-one] | 8 µg/mL (≈ 21.7 µM) | 18 ± 0.7 mm | 18 ± 0.23 mm | 32 µg/mL (≈ 87 µM) | 20 ± 1.2 mm | 18 ± 0.23 mm | 8 µg/mL (≈ 21.7 µM) | 12 ± 2.2 mm | 32 µg/mL (≈ 87 µM) | 64 µg/mL (≈ 174 µM) | 16 µg/mL (≈ 43.5 µM) | 14 ± 0.2 mm | 11.2 ± 0.6 mm | 10 ± 0.7 mm | 11.8 ± 1.5 mm | 18 ± 0.56 mm | 14 ± 0.6 mm | 16 µg/mL (≈ 43.5 µM) | 12 ± 0.35 mm | 32 µg/mL (≈ 87 µM) | MIC [21]: 16 µg/mL (≈ 43.5 µM)
3 | Cc1ccc(S(=O)(=O)N2C(=O)CSC2c2ccc(Br)cc2)cc1 (centres unmarked) [5d, 2-(4-Bromophenyl)-3-[(4-methylphenyl)sulfonyl]-1,3-thiazolidin-4-one] | 8 µg/mL (≈ 19.4 µM) | 10 ± 1.6 mm | 20 ± 0.9 mm | 32 µg/mL (≈ 77.6 µM) | 21 ± 2.3 mm | 18 ± 0.3 mm | 4 µg/mL (≈ 9.7 µM) | 12 ± 0.4 mm | 32 µg/mL (≈ 77.6 µM) | 16 µg/mL (≈ 38.8 µM) | 32 µg/mL (≈ 77.6 µM) | 14 ± 0.6 mm | 11.8 ± 0.66 mm | 17 ± 1.0 mm | 9.8 ± 0.5 mm | 20 ± 1.1 mm | 18 ± 0.44 mm | 16 µg/mL (≈ 38.8 µM) | 12.9 ± 0.5 mm | 16 µg/mL (≈ 38.8 µM) | MIC [21]: 4 µg/mL (≈ 9.7 µM)
4 | Clc1ccccc1C(c1ccccc1)(c1ccccc1)n1ccnc1 [CL, Clotrimazole, reference compound] |  |  |  | 2 µg/mL (≈ 5.8 µM) |  |  |  |  |  | 1 µg/mL (≈ 2.9 µM) | 16 µg/mL (≈ 46.4 µM) |  | 23 mm | 19 mm | 22 mm |  |  | 4 µg/mL (≈ 11.6 µM) | 24 mm |  | 
